DENV2 CPE rescue – inhibitors of DENV2 cytopathic effect, primary screen, cell-based, plate reader, single concentration | CPE inhibition, % at 9.99 µM | AID 651640, 2012 | DENV2-infected cells, cytopathic effect rescue | actives 1.7% (n = 350,000); in the data active = CPE inhibition above about 20%, passing the limit was not always enough; inconclusive = no clear call, values can overlap the other calls; tested in BHK-21 cells;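 note: 0% = median of neutral control wells and 100% = median of positive control wells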
Cneo AK release – Cryptococcus neoformans cell lysis inducers, primary screen, AK release luminescence, single concentration; C. neoformans lysis, adenylate kinase release luminescence, 4 h; normalised: neutral wells 0, clomiphene wells 100; lysis activity, % at 15 µM; actives 0.2% (n = 360,000);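 active = mean lysis activity across replicates of at least 80%, whatever share of replicates individually reach that level; inactive = mean lysis activity below 80%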
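Signal: Adenylate kinase release luminescence | Assay system: Log-phase Cryptococcus neoformans yeast cells | Input: Cells at 5 × 10^6 per mL | Buffer or medium: Fresh YPD growth medium | Compound: Single dose | Schedule: Static 4 h at 37 °C with compound, 1 h detection | Controls: Clomiphene | Read-out: Luminescence rise reflecting yeast cell lysis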
PDI turbidity – inhibitors of human PDI, primary screen, biochemical, turbidity, single point, plate reader. AID 588391, 2011. PDI insulin aggregation turbidity, A650, 90 min. inhibition, % at 10 µM. actives 0.052% (n = 350,000). Protein disulfide-isomerase (Homo sapiens), P07237;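 active = mean inhibition across replicates of 30% or more, whatever share of single replicates reach that level; inconclusive = mean inhibition below 30% while every single replicate reaches 30%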
Target sequence (P07237 whole entry, looked up): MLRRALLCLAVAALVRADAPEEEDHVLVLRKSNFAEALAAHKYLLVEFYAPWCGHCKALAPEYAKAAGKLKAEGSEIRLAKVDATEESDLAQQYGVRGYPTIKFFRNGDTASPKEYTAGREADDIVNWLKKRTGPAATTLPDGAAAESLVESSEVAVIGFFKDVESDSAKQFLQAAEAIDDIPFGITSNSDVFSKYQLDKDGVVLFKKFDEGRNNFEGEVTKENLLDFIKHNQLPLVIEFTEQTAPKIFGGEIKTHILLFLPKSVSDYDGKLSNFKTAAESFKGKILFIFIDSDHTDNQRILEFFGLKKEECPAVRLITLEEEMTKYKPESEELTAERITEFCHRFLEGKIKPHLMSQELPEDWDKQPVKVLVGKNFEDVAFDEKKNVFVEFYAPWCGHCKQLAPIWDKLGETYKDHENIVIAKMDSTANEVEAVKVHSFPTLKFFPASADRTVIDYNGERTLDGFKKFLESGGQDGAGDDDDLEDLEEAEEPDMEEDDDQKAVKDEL
C2C12 statin – suppressors of statin myotoxicity in C2C12 myotubes, primary screen, cell-based, single point, plate reader; C2C12 myotubes + simvastatin, ATP luminescence, 48 h; scaled: DMSO 0, geranylgeraniol control 100; rescue of ATP level, % at 7.49 µM; actives 0.78% (n = 330,000);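 active = mean ATP rescue above about 67%, or every replicate alone reaching that limit, limit read from the data, passing the limit was not always enough; inconclusive = no clear call, values can overlap the other calls; inactive = mean under the limit and some replicate under it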;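 note: myotubes were challenged with 10 µM simvastatin during compound exposure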
ERp5 block – inhibitors of ERp5-driven insulin aggregation, primary screen, biochemical, turbidity, absorbance 650 nm, single point | Protein disulfide-isomerase A6 (Homo sapiens), Q15084 | 90 min | inhibition, % at 9.99 µM | actives 0.05% (n = 350,000);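 active = mean replicate inhibition above about 25%, with every replicate also reaching it, limit read from the data, passing the limit was not always enough; inconclusive = only one of those two criteria met; inactive = neither criterion met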
CFTR F508del cor – F508del CFTR correction, initial screen, CFBE line, single point; actives 0.36% (n = 350,000); AID 720511, 2013; CFBE cells, YFP halide quenching; stimulated with forskolin plus potentiator P3; % fluorescence drop versus neutral controls; activity (quench increase), % at 7.58 µM;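 active = mean added fluorescence quench of at least 8% versus neutral control, with both replicates also reaching 8%; inconclusive = only one of the mean or replicate conditions met; inactive = mean below 8% and not both replicates reaching 8%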;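 note: cells transiently co-express mutant CFTR-F508del with the halide-sensitive YFP; corrector assay measuring rescue of mutant channel to the surface after 24 h compound exposure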
* hit, by the source's call; ? = inconclusive; . = no result shown; ! = not active in a repeat. Only some compounds are listed: those with a hit (about 2.3% of all), similar ones and a draw of the others.

SMILES | DENV2 CPE rescue | Cneo AK release | PDI turbidity | C2C12 statin | ERp5 block | CFTR F508del cor
C[C@@H]1CN([C@@H](C)CO)C(=O)c2cccc(N(C)C)c2O[C@H]1CN(C)Cc1ccncc1 | -8 | 51 | . | -6 | -3 | 0
N#C[C@@H]1[C@@H](c2ccccc2-c2ccccc2)[C@H](CO)N1C(=O)NC1CCCCC1 | 0 | . | . | . | -1 | -1
CO[C@H]1CN(C)C(=O)c2ccc(NC(=O)c3cnccn3)cc2OC[C@@H](C)N(CC2CC2)C[C@@H]1C | 22* | . | . | . | -4 | -1
CCn1ncc(Br)c1C(=O)Nc1cc(C(=O)OC)ccc1C(=O)OC | . | . | -3 | 123* | . | .
C[C@@H]1CN([C@@H](C)CO)C(=O)c2cc(C#CCc3ccccc3)cnc2O[C@H]1CN(C)C(=O)C1CC1 | 9 | -15 | . | 13 | 5 | -2
O=C([C@H]1[C@H](CO)[C@H]2Cn3c(ccc(-c4ccccc4)c3=O)[C@@H]1N2CCC(F)(F)F)N1CCOCC1 | -3 | -2 | . | -11 | 2 | 3
O=C(c1ccccn1)N1CC[C@@H]2[C@H]1c1cc(-c3ccc(F)cc3)ccc1N[C@@H]2CO | 6 | 51 | . | -28 | -1 | 1
COc1ccc(NC(=O)Nc2ccc3c(c2)C(=O)N([C@H](C)CO)C[C@@H](C)[C@H](CN(C)S(=O)(=O)c2ccc(OC)cc2)OCCCC[C@@H](C)O3)cc1 | 19 | -1 | . | . | . | -1
C[C@@H]1CCCCO[C@H](CN(C)C)[C@H](C)CN([C@H](C)CO)C(=O)c2cc(NS(=O)(=O)c3cn(C)cn3)ccc2O1 | -3 | -3 | . | . | 2 | -3
CO[C@@H]1CN(C)C(=O)c2cc(NS(=O)(=O)c3ccccc3)ccc2OC[C@H](C)N(C)C[C@H]1C | 21* | -2 | . | 0 | 2 | .
CS(=O)(=O)Nc1ccc2c(c1)[C@@H]1C[C@@H](CC(=O)N3CCc4ccccc4C3)O[C@H](CO)[C@@H]1O2 | 1 | 12 | . | 10 | 0 | -4
COc1ccccc1NS(=O)(=O)c1ccc(OC)c(OC)c1 | . | -1 | 7 | 22 | 8 | .
CCOC(=O)c1c(NC(=O)C2c3ccccc3Oc3ccccc32)sc(C(C)=O)c1C | -2 | 1 | 0 | 16 | -9 | 11*
COc1ccc(NC(=O)N(C)C[C@@H]2Oc3c(NC(=O)c4cc(C)nn4C)cccc3C(=O)N([C@H](C)CO)C[C@@H]2C)cc1 | 2 | -4 | . | 16 | 7 | 2
Cc1ccc(S(=O)(=O)N(C)C[C@H]2Oc3c(NC(=O)Nc4ccccc4)cccc3C(=O)N([C@H](C)CO)C[C@H]2C)cc1 | -3 | 2 | . | 117* | 5 | -2
c1ccc(CN(CC2=NCCN2)c2ccccc2)cc1 | 14 | 0 | -5 | -2 | -3 | -2
CC(C)CC#Cc1ccc2c(c1)O[C@H](CN(C)Cc1cncnc1)[C@@H](C)CN([C@H](C)CO)S2(=O)=O | 58* | -6 | . | -37 | 1 | -4
COc1ccc(S(=O)(=O)Nc2ccc3c(c2)C(=O)N([C@@H](C)CO)C[C@H](C)[C@H](CN(C)S(=O)(=O)c2cccs2)OCCCC[C@H](C)O3)cc1 | 5 | 0 | . | 7 | 1 | 0
C[C@@H]1CN([C@@H](C)CO)C(=O)c2cc(NS(=O)(=O)c3ccc(Cl)cc3)ccc2O[C@@H](C)CCCCO[C@@H]1CN(C)C(=O)CCCN(C)C | 20* | 2 | . | . | -1 | 0
O=C(C1CCCN(S(=O)(=O)c2cccnc2)C1)N1CCN(c2ccccn2)CC1 (stereo not given) | 87* | -2 | . | 1 | -3 | 1
CC(=O)C1=C(C)Nc2ncnn2C1c1ccccc1OCc1ccccc1 (stereo not given) | . | 1 | 12 | 114* | . | .
O=C(OCC(=O)N1CCc2ccccc21)[C@@H]1CCCN1S(=O)(=O)c1ccccc1F | 49* | -1 | -3 | 2 | 1 | 0
CN(C)S(=O)(=O)c1ccc(Cl)c(NC(=O)CSc2nnnn2-c2ccc(O)cc2)c1 | -1 | . | 41* | . | 1 | 1
O=C(Nc1ccccc1F)N1CC(=O)N2[C@H](CO)[C@@H](c3ccc(C#Cc4ccc(F)cc4)cc3)[C@@H]2C1 | 22* | . | . | . | -6 | 2
O=C(c1ccc(NC2=NC3CS(=O)(=O)CC3S2)cc1)N1CCN(c2ccc([N+](=O)[O-])cc2)CC1 (stereo not given) | 39* | 17 | 10 | 34 | -6 | 0
SMILES | DENV2 CPE rescue | Cneo AK release | PDI turbidity | C2C12 statin | ERp5 block | CFTR F508del cor
COc1ccc(NC(=O)Nc2ccc3c(c2)CC(=O)N([C@@H](C)CO)C[C@H](C)[C@H](CN(C)Cc2ccc(Cl)c(Cl)c2)O3)cc1 | -6 | 3 | . | -60 | . | 3
COCC(=O)NC[C@@H]1[C@H](c2ccc(C3=CCCC3)cc2)[C@H](CO)N1C(=O)C1CC1 | -5 | 4 | . | 18 | -1 | -2
COc1ccc(S(=O)(=O)N(C)C[C@H]2OCCCC[C@H](C)Oc3ccc(NS(=O)(=O)c4ccc(Cl)cc4)cc3C(=O)N([C@H](C)CO)C[C@H]2C)cc1 | 21* | . | . | . | 2 | 4
C[C@H](CO)N1C[C@H](C)[C@H](CN(C)S(=O)(=O)c2ccc(F)cc2)Oc2c(NC(=O)Nc3ccccc3)cccc2C1=O | ? | 0 | . | 4 | 2 | 0
CN1CCN(C(=O)C[C@@H]2CC[C@@H]3[C@H](COC[C@@H](O)CN3Cc3cccc(Cl)c3)O2)CC1 | 31*! | -3 | . | 3 | 2 | 0
CNC(=O)C[C@@H]1CC[C@H]2[C@@H](COC[C@H](O)CN2C(=O)Nc2cccc(OC)c2)O1 | 58* | -3 | . | 1 | -1 | 0
O=C(C[C@@H]1CC[C@H](NC(=O)CCN2CCCCC2)[C@@H](CO)O1)Nc1ccc(-c2ccccc2)cc1 | -5 | 5 | . | -32 | 6 | -2
O=C(Cc1cccnc1)N1CC(=O)N2[C@H](C1)[C@@H](c1ccc(C3=CCCCC3)cc1)[C@@H]2CO | -2 | . | . | . | 10 | 0
CO[C@@H]1CN(C)C(=O)c2ccc(NS(=O)(=O)c3ccccc3C)cc2OC[C@@H](C)N(C)C[C@H]1C | 8 | 2 | . | -9 | 1 | -1
COc1cccc(S(=O)(=O)N2CCCCN3[C@H](CO)[C@@H](c4ccc(C#CC5CC5)cc4)[C@H]3C2)c1 | -34 | 1 | . | 7 | 2 | 3
CC(=O)N(C)C[C@H]1[C@H](c2ccc(-c3ccccc3)cc2)[C@@H](CO)N1C(=O)C1CC1 | -11 | 1 | . | -3 | 8 | 0
CCS(=O)(=O)N1CC2(C1)[C@H](c1ccccc1)[C@@H](CO)N2C(=O)C1CC1 | 23* | . | . | . | 8 | -1
COc1ccccc1S(=O)(=O)N[C@H]1C=C[C@@H](CC(=O)NCc2cccc(F)c2)O[C@H]1CO | 23* | 2 | . | -1 | 1 | 1
COc1ccc(S(=O)(=O)Nc2ccc3c(c2)C(=O)N([C@H](C)CO)C[C@H](C)[C@@H](CN(C)Cc2ccc(C(=O)O)cc2)OCCCC[C@@H](C)O3)cc1 | 33* | 53 | . | . | -4 | -1
Cc1noc(C)c1S(=O)(=O)N(C)C[C@H]1OCCCC[C@H](C)Oc2ccc(NC(=O)NC(C)C)cc2C(=O)N([C@H](C)CO)C[C@@H]1C | 102* | -6 | . | . | 4 | 1
C[C@H](CO)N1C[C@H](C)[C@@H](CN(C)C(=O)Nc2ccc3c(c2)OCO3)Oc2ccc(NS(C)(=O)=O)cc2CC1=O | 31* | 2 | . | -33 | 1 | -1
